Drawing on PubChem BioAssay AID493091 (Sanford-Burnham Center for Chemical Genomics, 2011), this text covers inhibition for 58 compounds.

Screen size: about 340,000 compounds; about 3,000 (0.88%) were called active.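 The calls were made as follows: active = inhibition above about 50% at 20 µM (limit read from the data); inactive = the rest.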 The sample as a whole holds a higher share of actives than the screen did. Non-standard residues stand in square brackets, D forms with d. Residues, ends and D or L forms follow the SMILES beside them. ξ: configuration not given here. ξM = CSCCC(N)C(=O)O

Sequence of Carboxy-terminal domain RNA polymerase II polypeptide A small phosphatase 1 (Homo sapiens) (Q9GZU7 76-261 limits assumed): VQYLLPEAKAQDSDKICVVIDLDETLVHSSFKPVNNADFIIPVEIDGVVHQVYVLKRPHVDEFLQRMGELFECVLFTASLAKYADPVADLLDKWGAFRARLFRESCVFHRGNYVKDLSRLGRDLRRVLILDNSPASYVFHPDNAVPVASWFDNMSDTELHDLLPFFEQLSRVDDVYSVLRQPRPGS

This assay has as its target Carboxy-terminal domain RNA polymerase II polypeptide A small phosphatase 1 (Homo sapiens) (UniProt Q9GZU7). Briefly: inhibition of human SCP1 dephosphorylation activity – biochemical, colorimetric, uHTS, primary screen (AID 493091).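 Also: plate controls were DMSO wells with enzyme for no effect and wells lacking enzyme for full effect.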 Conditions: Recombinant Scp1, phosphopeptide, malachite green phosphate absorbance; at 20 µM; stronger effect = higher value. The method, boiled down: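 Material – SCP-1 phosphatase catalytic domain, residues 76-261 · Buffer or medium – Acidic Tris acetate buffer with magnesium and detergent · Also added – Phospho 17-mer peptide substrate · Compound – single 20 µM dose, 1% DMSO · Times – 45 min room-temperature reaction, 5 min colour, 30 min stabiliser · Technique – Phosphate-binding colour reagent, absorbance read at 630 nm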
What is called inhibition is the relative decrease from the control value, in per cent. Consider `CC(C)c1ccc(C(=O)NCCCc2ccccc2)cc1`, for which the inhibition was -14.7% (inactive).
In the case of `COC(=O)CNC(=O)C(CCSC)NC(C)=O` (stereo not drawn) (Ac-[ξM]-Gly-OMe), the inhibition is 50.3% (active).
As for `Cc1ccc(-c2c3c(=O)n(C)c(=O)n(C)c3cn2-n2cnnc2)cc1`, the inhibition was -6% (inactive).
In the case of `O=C(COC(=O)C12CC3CC(CC(C3)C1)C2)NCc1ccco1`, the inhibition is 11.5% (inactive).
For `Cc1c(OC(C)C(=O)N[C@@H](Cc2ccccc2)C(=O)O)ccc2c3c(c(=O)oc12)CCCC3` (stereo partly drawn), the inhibition is 4.1% (inactive).
`CCCCCN1CC(O)=C(c2ccccc2)C1=N`: the inhibition was -2.2% (inactive).
`O=C(O)c1ccccc1/C=N/Nc1ccc(S(=O)(=O)Nc2ccc(Cl)cc2)cc1[N+](=O)[O-]`: the inhibition was -7.5% (inactive).
On to `O=C(COC(=O)c1ccccc1O)NCc1ccco1`, for which the inhibition was 67.2% (active).
Regarding `O=C(Nc1cccc(F)c1)NC1CCCCCCC1`, the inhibition was -10.5% (inactive).
As to `O=C(Nc1cccc(F)c1)c1cc(-c2ccco2)nc2ccccc12`, the inhibition was 57.4% (active).
With `CC1CCN(C(=O)COC(=O)CCC(=O)c2cccs2)CC1`, the inhibition was 0.96% (inactive).
As for `Cc1cc(=O)[nH]c(N/N=C/c2c(C)nn(-c3ccccc3Cl)c2Cl)n1`, the inhibition was -253% (inactive).
Regarding `Cc1c([N+](=O)[O-])c(N)nn1C`, the inhibition was 51% (active).
With `CCCCNC(=O)CCn1nc(-c2ccc(Cl)cc2)ccc1=O`, the inhibition was 6.19% (inactive).
Under `COC(=O)C[n+]1cccc2ccccc21` stands 105% (active); under `COc1ccc(S(=O)(=O)N2CCN(CC(=O)N3CCOCC3)CC2)cc1OC`, -0.04% (inactive).
As to `CCOC(=O)C1CCCN(C(=O)/C=C/c2ccc(OC)cc2)C1` (stereo not drawn), the inhibition was 0.29% (inactive).
Under `CCn1c(=O)n(CC)c2cc(N3CCCC3)c(NC(=O)c3ccccc3Br)cc21` stands -2.26% (inactive).
As for `C=CCn1cnc2scc(-c3ccccc3)c2c1=O`, the inhibition is -18.1% (inactive).
Under `CCc1ccc(C(=O)N2CCN(S(=O)(=O)c3sc(C(=O)O)c(C)c3C(=O)O)CC2)cc1` stands 11.9% (inactive); under `Cc1ccc(CN2CCN(c3ccccc3Cl)CC2)o1`, 51% (active); under `Cc1ccc2nc3c(cc(C(=O)NCCc4ccccc4)c(=N)n3CC3CCCO3)c(=O)n2c1` (stereo not drawn), 1.78% (inactive).
Take `COc1ccc(CC(=O)N2N=C(C)CC2(O)C(F)(F)F)cc1` (stereo not drawn): the inhibition is -2.15% (inactive).
Regarding `COCCNC(=O)C(OC(=O)c1cccs1)c1ccc(F)cc1` (stereo not drawn), the inhibition is -8.1% (inactive).
Turning to `COc1ccccc1CN1CCNC(=O)C1CC(=O)N(C)CC1CCOCC1` (stereo not drawn), the inhibition is -2.19% (inactive).
Regarding `COc1ccc(NC(=O)Nc2ccc3c(c2)C(=O)N([C@H](C)CO)C[C@H](C)[C@@H](CN(C)C(=O)Nc2ccc4c(c2)OCO4)O3)cc1`, the inhibition was 48.8% (inactive).
Consider `COc1ccc(/C(O)=C2/C(=O)C(=O)N(c3nc(C)c(C)s3)C2c2ccco2)cc1` (stereo not drawn), for which the inhibition was -0.42% (inactive).
Regarding `Cc1nnc(SCC(=O)Nn2cnnc2)s1`, the inhibition was -3.13% (inactive).
Regarding `COc1ccc(-c2ccc(CCC(=O)O)n2-c2ccc(O)cc2)cc1`, the inhibition is -8.68% (inactive).
In the case of `O=C(CCn1ccc([N+](=O)[O-])n1)Nc1nccs1`, the inhibition was -5.19% (inactive).
As to `CC(C)c1cc(NCc2ccccn2)n2c(nc3ccccc32)c1C#N`, the inhibition is -0.31% (inactive).
With `Cc1ccc(N=Cc2c(O)cc(C)oc2=O)c(C)c1`, the inhibition was -1.31% (inactive).
Under `CC(C)C(O)C1CCN(Cc2nc(Cc3ccccc3Cl)no2)CC1` (stereo not drawn) stands -2.82% (inactive); under `O=C(OCC(=O)N1CCN(C(=O)c2ccco2)CC1)c1ccc(Cl)c(Cl)c1`, -3.89% (inactive).
Regarding `CCCC(=O)Nc1ccccc1N1CCN(C(=O)c2ccccc2)CC1`, the inhibition was -9.5% (inactive).
For `CC(=O)NNC(=O)c1csc(Cc2c(Cl)sc3ccc(Cl)cc23)n1`, the inhibition is -4.25% (inactive).
Under `CCOC(=O)N1CCN(C(=O)C2CC(c3ccc(F)cc3)=NO2)CC1` (stereo not drawn) stands -0.41% (inactive); under `COc1cccc(NC(C)=[N+](C)CCNS(=O)(=O)c2ccc(Cl)cc2)c1`, 105% (active).
As to `CCC(=O)N(CCc1ccccc1)Cc1cc2cc(C)ccc2[nH]c1=O`, the inhibition was -1.18% (inactive).
As to `O=C(Nc1cccnc1)c1cc2cc(Br)ccc2oc1=O`, the inhibition was 101% (active).
The value for `COc1ccc(Cl)cc1C=CC=Nc1ccc(S(N)(=O)=O)cc1` was -0.31% (inactive); that for `COc1ccc(CNC(=O)COc2cccnc2[N+](=O)[O-])cc1` was -6.82% (inactive).
Regarding `COc1ccc(S(=O)(=O)N(C)C[C@@H]2Oc3ccc(NC(=O)Nc4c(C)noc4C)cc3C(=O)N([C@H](C)CO)C[C@@H]2C)cc1`, the inhibition is 21.7% (inactive).
`O=C(CN1CCN(S(=O)(=O)/C=C/c2ccccc2)CC1)NC(=O)NCc1ccco1`: the inhibition is 52.3% (active).
Under `Cc1ccc(OCCNC(=O)c2cccc(S(=O)(=O)N3CCN(Cc4ccccc4)CC3)c2)cc1` stands -10.4% (inactive); under `CCc1ccc(C2C(C#N)=C(N)N(N3CCOCC3)C3=C2C(=O)CC(C)(C)C3)s1` (stereo not drawn), 8.56% (inactive); under `COC(=O)c1ccc(S(=O)(=O)c2ccc(C(=O)OC)s2)s1`, -2.05% (inactive).
In the case of `COc1ccc(C(=O)N(Cc2ccccc2)c2ccc(C)cc2)cc1S(=O)(=O)N1CCOCC1`, the inhibition was -6.19% (inactive).
Turning to `CSc1ccc(Cl)c(C(=O)OCC(=O)N2CCNC2=O)c1`, the inhibition was 0.5% (inactive).
In the case of `CCN(CC)S(=O)(=O)c1ccc(N2CCOCC2)c(NC(=O)C2COc3ccccc3O2)c1` (stereo not drawn), the inhibition was -9.66% (inactive).
Take `O=C(c1ccc(CS(=O)(=O)c2ccccc2)o1)N1CCN(c2ccccc2)CC1`: the inhibition is 62.1% (active).
Regarding `CCNc1nc(NC(C)C)nc(OCCOC(=O)c2ccccc2)n1`, the inhibition was 2.19% (inactive).
As for `O=C(Cn1cnc2ccccc2c1=O)Nc1cccc(S(=O)(=O)N2CCCCC2)c1`, the inhibition is -7.43% (inactive).
On to `O=C(N/N=C/c1ccccc1O)C1CCCC1`, for which the inhibition was -10.5% (inactive).
Under `O=C(CCNC(=O)c1ccccc1)NN=Cc1ccc(Br)o1` stands 70.2% (active); under `CCOc1cc(C2/C(=C(/O)c3ccc(S(=O)(=O)N4CCCCC4)cc3)C(=O)C(=O)N2CCOC)ccc1O` (stereo not drawn), 1.05% (inactive); under `Cc1cc(O)c(C2(O)C(=O)Nc3ccccc32)cc1C` (stereo not drawn), 2.83% (inactive).
Take `CCOC(=O)c1sc(NC(=O)CSc2nc(C)cc(C(F)(F)F)n2)c(C#N)c1C`: the inhibition is -3.8% (inactive).
